The text below walks through data of ChEMBL document CHEMBL1141657, “Synthesis, structure elucidation and identification of antitumoural properties of novel fused 1,2,4-triazine aryl derivatives” (Eur J Med Chem, 2008).

The nature of data set [1]: Growth inhibition of HSF cells assessed as BrdU incorporation at 33.1 uM after 72 hrs by spectrophotometry. The format is cell-based. Particulars: human, read-out: GI. In short, it runs like this: (§1)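 Cells were seeded at 10⁴ cells/mL and preincubated. Compounds were dissolved in DMSO and added at two fixed concentrations, then incubated for 72 h. End-point was BrdU labelling with ELISA detection, read spectrophotometrically. Result is % growth inhibition versus untreated controls. Triplicates.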
(Uptake of a labelled nucleoside into DNA is a usual measure of proliferation.)

The test system of the next data set is Vero. Put plainly: Growth inhibition of african green monkey Vero cells assessed as BrdU incorporation at 33.1 uM after 72 hrs by spectrophotometry. Format: cell-based. Particulars: chlorocebus sabaeus. In short, it runs like this:
as §1

The nature of data set [2]: Growth inhibition of human LS180 cells assessed as BrdU incorporation at 33.1 uM after 72 hrs by spectrophotometry. The format is functional. Particulars: LS180, 72 h, read-out: GI. In short, it runs like this:
as §1

For data set [3], the system named is SiHa. Put plainly: Growth inhibition of human SiHa cells assessed as BrdU incorporation at 33.1 uM after 72 hrs by spectrophotometry. Format: functional. The following applies: read-out: GI. In short, it runs like this:
as §1

The subject of data set [4] is T47D. Put plainly: Growth inhibition of human T47D cells assessed as BrdU incorporation at 33.1 uM after 72 hrs by spectrophotometry. Format: functional. Particulars: read-out: GI. In short, it runs like this: (§2)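 Each cell line was seeded at 10⁴ cells per mL and preincubated. Test agents were dissolved in DMSO, added at two examined concentrations (10 and 50 per mL by mass), and incubated for 72 h. The end-point was BrdU labeling and detection kit III read on an ELISA reader. Percent growth inhibition was calculated against untreated controls, in triplicate.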

The nature of data set [5]: Growth inhibition of HSF cells assessed as BrdU incorporation at 165.4 uM after 72 hrs by spectrophotometry. Format: cell-based. The following applies: human, read-out: GI. In short, it runs like this:
as §1

Data set [6] can be described thus: Growth inhibition of african green monkey Vero cells assessed as BrdU incorporation at 165.4 uM after 72 hrs by spectrophotometry. The format is cell-based. Particulars: chlorocebus sabaeus, read-out: GI. In short, it runs like this:
as §1

A short description of data set [7]: Growth inhibition of human LS180 cells assessed as BrdU incorporation at 165.4 uM after 72 hrs by spectrophotometry. Format: functional. The following applies: LS180, 72 h, read-out: GI. In short, it runs like this:
as §1

The test system of data set [8] is SiHa. Put plainly: Growth inhibition of human SiHa cells assessed as BrdU incorporation at 165.4 uM after 72 hrs by spectrophotometry. The format is functional. The following applies: read-out: GI. In short, it runs like this: as §1
Data set [9] relates to T47D. Put plainly: Growth inhibition of human T47D cells assessed as BrdU incorporation at 165.4 uM after 72 hrs by spectrophotometry. The format is functional. The following applies: read-out: GI. In short, it runs like this:
as §2

Data set [10] in a line: Cytotoxicity against HSF cells assessed as cell viability at 1 uM after 24 hrs by MTT assay relative to control. Format: cell-based. Particulars: human, read-out: Activity. In short, it runs like this: (§3)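 Normal human skin fibroblasts (HSF, primary line) were exposed to DMSO-dissolved compound for 24 h. Viability was read by MTT tetrazolium reduction and expressed against untreated control set at 100%.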
(Formazan colour is commonly taken as a measure of viable cells.)

Data set [11] in a line: Cytotoxicity against HSF cells assessed as cell viability at 50 uM after 24 hrs by MTT assay relative to control. The following applies: human, read-out: Activity. The format is cell-based. In short, it runs like this: as §3
The nature of data set [12]: Cytotoxicity against HSF cells assessed as cell viability at 100 uM after 24 hrs by MTT assay relative to control. Format: cell-based. Particulars: human, read-out: Activity. In short, it runs like this:
as §3

Data set [13] has as its system Jurkat. Put plainly: Cytotoxicity against human Jurkat cells assessed as cell viability at 1 uM after 24 hrs by MTT assay relative to control. Particulars: read-out: Activity. Format: functional. In short, it runs like this: (§4)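 Jurkat T-cell leukaemia line grown in RPMI 1640 with 10% FBS, 2 mM L-glutamine and gentamycin at 37 °C, 5% CO2, kept in log phase. Compounds were dissolved in DMSO and applied for 24 h. Cells were washed in HEPES-buffered medium (pH 7.4) and given MTT at 0.5 mg/mL for 45 min at 37 °C. Formazan was dissolved in DMSO and read at 570 nm. Viability is % of control, from three independent measurements.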

Data set [14] relates to Jurkat. The data set can be described thus: Cytotoxicity against human Jurkat cells assessed as cell viability at 50 uM after 24 hrs by MTT assay relative to control. The format is functional. Particulars: read-out: Activity. In short, it runs like this: as §4
The test system of data set [15] is Jurkat. The data set can be described thus: Cytotoxicity against human Jurkat cells assessed as cell viability at 100 uM after 24 hrs by MTT assay relative to control. Format: functional. Particulars: read-out: Activity. In short, it runs like this: as §4
Data set [16] has as its system SiHa. Put plainly: Growth inhibition of human SiHa cells assessed as BrdU incorporation at 32.6 uM after 72 hrs by spectrophotometry. The format is functional. The following applies: read-out: GI. In short, it runs like this: as §1
The nature of data set [17]: Growth inhibition of HSF cells assessed as BrdU incorporation at 32.6 uM after 72 hrs by spectrophotometry. Format: cell-based. The following applies: human, read-out: GI. In short, it runs like this: as §1
Data set [18] can be described thus: Growth inhibition of african green monkey Vero cells assessed as BrdU incorporation at 32.6 uM after 72 hrs by spectrophotometry. Particulars: chlorocebus sabaeus, read-out: GI. The format is cell-based. In short, it runs like this:
as §1

A short description of data set [19]: Growth inhibition of human LS180 cells assessed as BrdU incorporation at 32.6 uM after 72 hrs by spectrophotometry. Format: functional. The following applies: LS180, 72 h, read-out: GI. In short, it runs like this:
as §1

Data set [20] concerns T47D. The data set can be described thus: Growth inhibition of human T47D cells assessed as BrdU incorporation at 32.6 uM after 72 hrs by spectrophotometry. Particulars: read-out: GI. Format: functional. In short, it runs like this: as §2
Data set [21] is described as follows: Growth inhibition of HSF cells assessed as BrdU incorporation at 163.0 uM after 72 hrs by spectrophotometry. Format: cell-based. The following applies: human, read-out: GI. In short, it runs like this:
as §1

Data set [22] is described as follows: Growth inhibition of african green monkey Vero cells assessed as BrdU incorporation at 163.0 uM after 72 hrs by spectrophotometry. Format: cell-based. Particulars: chlorocebus sabaeus, read-out: GI. In short, it runs like this: as §1
A short description of data set [23]: Growth inhibition of human LS180 cells assessed as BrdU incorporation at 163.0 uM after 72 hrs by spectrophotometry. Particulars: LS180, 72 h, read-out: GI. The format is functional. In short, it runs like this: as §1
Data set [24] deals with SiHa. The data set can be described thus: Growth inhibition of human SiHa cells assessed as BrdU incorporation at 163.0 uM after 72 hrs by spectrophotometry. Format: functional. Particulars: read-out: GI. In short, it runs like this:
as §1

In data set [25] the test system is T47D. The data set can be described thus: Growth inhibition of human T47D cells assessed as BrdU incorporation at 163.0 uM after 72 hrs by spectrophotometry. Format: functional. Particulars: read-out: GI. In short, it runs like this:
as §2

Another data set relates to LS180. Put plainly: Induction of DNA damage in human LS180 cells at 32.6 uM by pulsed field gel electrophoresis. The format is functional, cell-based. In short, it runs like this: (§5)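 After treatment at 32.6, cells were washed twice with PBS. DNA was isolated with lysing buffer plus proteinase K, then purified. Cells were prepared as agarose plugs and run by pulsed field electrophoresis on a 1% agarose gel containing propidium iodide, at 120 V for 1.5 h at room temperature. Experiments were repeated three times.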

Data set [26] has as its system SiHa. The data set can be described thus: Induction of DNA damage in human SiHa cells at 32.6 uM by pulsed field gel electrophoresis. Format: functional, cell-based. In short, it runs like this:
as §5

Data set [27] relates to T47D. The data set can be described thus: Induction of DNA damage in human T47D cells at 32.6 uM by pulsed field gel electrophoresis. Format: functional, cell-based. In short, it runs like this:
as §5

The nature of data set [28]: Induction of apoptosis in HSF cells after 72 hrs by annexin V-propidium iodide based assay. Particulars: human. The format is cell-based. In short, it runs like this:
(§6)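 Cells were exposed for 72 h, then stained with an annexin V-FITC/propidium iodide detection kit. Apoptotic cells were counted by confocal microscopy using a 460–490 nm filter: yellow nuclei were early apoptosis, red were late, and unstained cells were living. 1000 cells were analysed per measurement, three independent measurements in all. Results are mean ± SD.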

Data set [29] deals with T47D. Put plainly: Induction of apoptosis in human T47D cells after 72 hrs by annexin V-propidium iodide based assay. Format: functional. In short, it runs like this: as §6
A short description of data set [30]: Growth inhibition of human LS180 cells assessed as BrdU incorporation after 72 hrs by spectrophotometry. The format is functional, cell-based. The following applies: LS180, 72 h. In short, it runs like this: (§7)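 Cancer cells were seeded at 10⁴ cells/mL, preincubated, then exposed for 72 h to DMSO-dissolved compound. Growth was read by BrdU labelling with ELISA spectrophotometry. IC50 was taken from 72 h dose–survival curves. Triplicates.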

Data set [31] deals with SiHa. Put plainly: Growth inhibition of human SiHa cells assessed as BrdU incorporation after 72 hrs by spectrophotometry. Format: functional, cell-based. In short, it runs like this:
as §7

The test system of data set [32] is T47D. Put plainly: Growth inhibition of human T47D cells assessed as BrdU incorporation after 72 hrs by spectrophotometry. Format: functional, cell-based. In short, it runs like this: as §7
The subject of data set [33] is Jurkat. The data set can be described thus: Cytotoxicity against human Jurkat cells assessed as decrease in cell viability after 24 hrs by MTT assay. Format: functional, cell-based. In short, it runs like this:
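Jurkat cells grown in RPMI 1640/10% FBS at 37 °C, 5% CO2, with 24 h exposure to DMSO-dissolved compound. Read-out was MTT reduction: 0.5 mg/mL in HEPES-buffered medium for 45 min, formazan in DMSO, absorbance at 570 nm. IC50 was taken from 24 h dose–survival curves.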

Activity calls are given as the source filed them. No cut-off for these calls is given here. Where only a bound is given, the exact number is not on record here.

Take `COc1ccc(N2CCn3c2nnc(C(=O)NN)c3=O)cc1`: in [1], the inhibition at 72 h, 33.1 µM worked out at 0%. In addition, the “growth inhibition (GI)” value in the data set with Vero came out at 0%. Moreover, the figures for the inhibition of growth at 33.1 µM (in data set [2]; in the data set on SiHa [3]; in the data set with T47D [4]) were 1%, 19% and 1%, respectively. Also, the inhibition at 72 h, 165.4 µM in [5] and in [6] was 0% each time. Besides, the inhibition of growth at 165.4 µM is 1% in data set [7], 18% with SiHa [8] and 0% with T47D [9]. The viability at 24 h, 1 µM in data set [10] was determined as 98%. Besides, the viability at 24 h, 50 µM in data set [11] was found to be 102%. Further, in [12], the viability at 24 h, 100 µM was 100%. In addition, the viability at 1 µM in the data set with Jurkat [13] was found to be 97%. In addition, the viability at 50 µM in the data set on Jurkat [14] stood at 97%. In addition, in the data set on Jurkat [15], the viability at 100 µM worked out at 100%.
As a reminder, the IC50 is the point on the concentration scale where inhibition reaches its midpoint. Consider `NNC(=O)c1nnc2n(c1=O)CCN2c1cccc(Cl)c1`, for which the inhibition of growth at 32.6 µM in the data set with SiHa [16] came to 45%; in [19] it was 42%; with T47D [20], 26%. For the same molecule, the inhibition at 72 h, 32.6 µM in data set [17] came out at 0%; in data set [18], 20%. In addition, the inhibition at 72 h, 163 µM in data set [21] stood at 0%; in data set [22] it was 29%. For the same molecule, the inhibition of growth at 163 µM amounted to 54% in data set [23], 63% in the data set on SiHa [24] and 40% with T47D [25]. In addition, the outcome in the data set with LS180, with SiHa [26] and with T47D [27] was Active. Besides, the Activity was found to be 1% in data set [28] and 8.5% with T47D [29]. In [10], the viability at 24 h, 1 µM turned out to be 108%. Also, the viability at 24 h, 50 µM in [11] is 113%. Further, the viability at 24 h, 100 µM in data set [12] is 105%. For the same molecule, the viability at 1 µM in the data set with Jurkat [13] is 100%. Also, in the data set with Jurkat [14], the viability at 50 µM worked out at 116%. In the data set on Jurkat [15], the viability at 100 µM amounted to 115%. Moreover, the IC50 in data set [30] is over 100 µM; in the data set on SiHa [31] it was 75.4 µM; in the data set with T47D [32], over 100 µM; in the data set on Jurkat [33], over 100 µM.
